In brackets after ≈: the same amount, converted by molar mass.
Tests used:
Assay type in all cases: functional
[1] = tested on: Klebsiella pneumoniae; assay: Antimicrobial activity against multidrug-resistant Klebsiella pneumoniae after 24 hrs
Outline: (§1)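 Twofold serial broth dilution in Mueller-Hinton broth. MHB was used both to dilute the bacterial suspension and for the twofold compound dilutions, giving 10^3 cfu/ml bacteria per well after inoculation. Solvent, medium and organism-only wells served as controls. Each organism was run in triplicate.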

[2] = tested on: Klebsiella pneumoniae; assay: Antimicrobial activity against Klebsiella pneumoniae RSHM 574 after 24 hrs; conditions: RSHM 574, 24 h
Outline: (§2)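 MIC by twofold serial dilution in Mueller-Hinton broth (MHB); MHB also used to dilute the bacterial suspension. Wells held 10^3 cfu/ml bacteria after inoculation. Controls: 80% DMSO, 20% EtOH, methanol, DMSO, PBS, organism alone and medium alone. Triplicate in each run. MIC taken as the lowest concentration completely inhibiting macroscopic growth.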

[3] = tested on: Bacillus subtilis; assay: Antimicrobial activity against ceftriazone-resistant Bacillus subtilis after 24 hrs; outline: as §1
[4] = tested on: Staphylococcus aureus; assay: Antimicrobial activity against multidrug-resistant Staphylococcus aureus after 24 hrs; outline: as §1
[5] = tested on: Bacillus subtilis; assay: Antimicrobial activity against Bacillus subtilis ATCC 6633 after 24 hrs; conditions: for MIC: Bacillus subtilis, ATCC 6633, 24 h; outline: as §2
[6] = tested on: Escherichia coli; assay: Antimicrobial activity against multidrug-resistant Escherichia coli after 24 hrs; outline: as §1
[7] = tested on: Escherichia coli; assay: Antimicrobial activity against Escherichia coli ATCC 25922 after 24 hrs; conditions: ATCC 25922, 24 h; outline: as §2
[8] = tested on: Pseudomonas aeruginosa; assay: Antimicrobial activity against Pseudomonas aeruginosa ATCC […] after 24 hrs; outline: as §2
[9] = tested on: Staphylococcus aureus; assay: Antimicrobial activity against Staphylococcus aureus ATCC 25923 after 24 hrs; conditions: ATCC 25923, 24 h; outline: as §1
[10] = tested on: Candida albicans; assay: Antimicrobial activity against multidrug-resistant Candida albicans isolates after 24 to 48 hrs
Outline: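 Yeast broth microdilution following CLSI M27-A, with Sabouraud dextrose medium noted for antifungal assays. Fresh cultures at McFarland 0.5 (10^6 cfu/ml) were diluted to 10^4 cfu/ml and inoculated into twofold compound dilutions. Trays were incubated at 35 °C in a humid chamber and read at 48 h, in triplicate. MIC was the lowest concentration giving complete macroscopic growth inhibition.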

[11] = tested on: Candida albicans; assay: Antimicrobial activity against Candida albicans ATCC 10231 after 24 to 48 hrs
Outline: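 Twofold serial dilution following CLSI M27-A. Yeast suspension made at 10^4 cfu/ml by diluting a fresh culture at McFarland 0.5 (10^6 cfu/ml). Inoculated into the diluted compound, incubated at 35 °C in a humid chamber, read after 48 h. Triplicate in each run. MIC is the lowest concentration completely inhibiting macroscopic growth.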

| SMILES | MIC [1] [µg/mL] | MIC [2] [µg/mL] | MIC [3] [µg/mL] | MIC [4] [µg/mL] | log(1/C) [5] | MIC [5] [µg/mL] | MIC [6] [µg/mL] | MIC [7] [µg/mL] | MIC [8] [µg/mL] | MIC [9] [µg/mL] | MIC [10] [µg/mL] | MIC [11] [µg/mL] |
| --- | --- | --- | --- | --- | --- | --- | --- | --- | --- | --- | --- | --- |
| CC(C)(C)c1ccc(-c2nc3ccc([N+](=O)[O-])cc3o2)cc1 | 100 (≈ 337 µM) | 50 (≈ 169 µM) | 100 (≈ 337 µM) | 100 (≈ 337 µM) | 3.773 | 50 (≈ 169 µM) | 100 (≈ 337 µM) | 50 (≈ 169 µM) | 50 (≈ 169 µM) | 100 (≈ 337 µM) | 100 (≈ 337 µM) | 50 (≈ 169 µM) |
| Nc1ccc2oc(Cc3ccc(F)cc3)nc2c1 | 100 (≈ 413 µM) | 50 (≈ 206 µM) | 50 (≈ 206 µM) | 100 (≈ 413 µM) | 3.685 | 50 (≈ 206 µM) | 25 (≈ 103 µM) | 50 (≈ 206 µM) | 50 (≈ 206 µM) | 200 (≈ 826 µM) | 50 (≈ 206 µM) | 100 (≈ 413 µM) |
| Cc1ccc(Cc2nc3cc(N)ccc3o2)cc1 | 100 (≈ 420 µM) | 50 (≈ 210 µM) | 25 (≈ 105 µM) | 100 (≈ 420 µM) | 4.28 | 12.5 (≈ 52.5 µM) | 50 (≈ 210 µM) | 50 (≈ 210 µM) | 50 (≈ 210 µM) | 100 (≈ 420 µM) | 50 (≈ 210 µM) | 100 (≈ 420 µM) |
| O=[N+]([O-])c1ccc2nc(Cc3ccc(Br)cc3)oc2c1 | 100 (≈ 300 µM) | 50 (≈ 150 µM) | 25 (≈ 75 µM) | 100 (≈ 300 µM) | 4.125 | 25 (≈ 75 µM) | 100 (≈ 300 µM) | 50 (≈ 150 µM) | 25 (≈ 75 µM) | 100 (≈ 300 µM) | 100 (≈ 300 µM) | 50 (≈ 150 µM) |
| O=[N+]([O-])c1ccc2oc(-c3ccccc3)nc2c1 | 100 (≈ 416 µM) | 50 (≈ 208 µM) | 25 (≈ 104 µM) | 400 (≈ 1670 µM) | 4.284 | 12.5 (≈ 52 µM) | 50 (≈ 208 µM) | 50 (≈ 208 µM) | 25 (≈ 104 µM) | 200 (≈ 833 µM) | 50 (≈ 208 µM) | 100 (≈ 416 µM) |
| Nc1ccc2oc(-c3ccc(F)cc3)nc2c1 | 100 (≈ 438 µM) | 50 (≈ 219 µM) | 50 (≈ 219 µM) | 100 (≈ 438 µM) | 3.96 | 25 (≈ 110 µM) | 100 (≈ 438 µM) | 50 (≈ 219 µM) | 50 (≈ 219 µM) | 50 (≈ 219 µM) | 50 (≈ 219 µM) | 50 (≈ 219 µM) |
| Nc1ccc2oc(-c3ccccc3)nc2c1 | 100 (≈ 476 µM) | 50 (≈ 238 µM) | 50 (≈ 238 µM) | 100 (≈ 476 µM) | 4.226 | 12.5 (≈ 59.5 µM) | 50 (≈ 238 µM) | 50 (≈ 238 µM) | 50 (≈ 238 µM) | 100 (≈ 476 µM) | 50 (≈ 238 µM) | 100 (≈ 476 µM) |
| Nc1ccc2nc(Cc3ccc(Cl)cc3)oc2c1 | 100 (≈ 387 µM) | 50 (≈ 193 µM) | 25 (≈ 96.6 µM) | 100 (≈ 387 µM) | 4.32 | 12.5 (≈ 48.3 µM) | 100 (≈ 387 µM) | 50 (≈ 193 µM) | 25 (≈ 96.6 µM) | 100 (≈ 387 µM) | 50 (≈ 193 µM) | 50 (≈ 193 µM) |
| CCc1ccc(-c2nc3cc(N)ccc3o2)cc1 | 100 (≈ 420 µM) | 50 (≈ 210 µM) | 50 (≈ 210 µM) | 100 (≈ 420 µM) | 4.28 | 12.5 (≈ 52.5 µM) | 100 (≈ 420 µM) | 50 (≈ 210 µM) | 50 (≈ 210 µM) | 25 (≈ 105 µM) | 50 (≈ 210 µM) | 50 (≈ 210 µM) |
| O=[N+]([O-])c1ccc2nc(-c3ccc(F)cc3)oc2c1 | 100 (≈ 387 µM) | 50 (≈ 194 µM) | 25 (≈ 96.8 µM) | 100 (≈ 387 µM) | 3.713 | 50 (≈ 194 µM) | 100 (≈ 387 µM) | 50 (≈ 194 µM) | 50 (≈ 194 µM) | 100 (≈ 387 µM) | 100 (≈ 387 µM) | 50 (≈ 194 µM) |
| Nc1ccc2nc(Cc3ccc(F)cc3)oc2c1 | 100 (≈ 413 µM) | 50 (≈ 206 µM) | 50 (≈ 206 µM) | 100 (≈ 413 µM) | 3.685 | 50 (≈ 206 µM) | 50 (≈ 206 µM) | 50 (≈ 206 µM) | 25 (≈ 103 µM) | 100 (≈ 413 µM) | 50 (≈ 206 µM) | 50 (≈ 206 µM) |
| Nc1ccc2nc(Cc3ccc(Br)cc3)oc2c1 | 100 (≈ 330 µM) | 50 (≈ 165 µM) | 50 (≈ 165 µM) | 100 (≈ 330 µM) | 4.084 | 25 (≈ 82.5 µM) | 100 (≈ 330 µM) | 50 (≈ 165 µM) | 50 (≈ 165 µM) | 100 (≈ 330 µM) | 100 (≈ 330 µM) | 50 (≈ 165 µM) |
| O=[N+]([O-])c1ccc2oc(-c3ccc(F)cc3)nc2c1 | 100 (≈ 387 µM) | 50 (≈ 194 µM) | 25 (≈ 96.8 µM) | 100 (≈ 387 µM) | 3.713 | 50 (≈ 194 µM) | 100 (≈ 387 µM) | 50 (≈ 194 µM) | 50 (≈ 194 µM) | 100 (≈ 387 µM) | 100 (≈ 387 µM) | 50 (≈ 194 µM) |
| O=[N+]([O-])c1ccc2nc(Cc3ccc(F)cc3)oc2c1 | 100 (≈ 367 µM) | 50 (≈ 184 µM) | 100 (≈ 367 µM) | 100 (≈ 367 µM) | 4.338 | 12.5 (≈ 45.9 µM) | 50 (≈ 184 µM) | 50 (≈ 184 µM) | 50 (≈ 184 µM) | 100 (≈ 367 µM) | 50 (≈ 184 µM) | 100 (≈ 367 µM) |
| CCc1ccc(-c2nc3cc([N+](=O)[O-])ccc3o2)cc1 | 100 (≈ 373 µM) | 50 (≈ 186 µM) | 25 (≈ 93.2 µM) | 100 (≈ 373 µM) | 3.73 | 50 (≈ 186 µM) | 100 (≈ 373 µM) | 50 (≈ 186 µM) | 50 (≈ 186 µM) | 100 (≈ 373 µM) | 100 (≈ 373 µM) | 50 (≈ 186 µM) |
